Measurements taken from ChEMBL document CHEMBL1137992, “Long hydrocarbon chain keto diols and diacids that favorably alter lipid disorders in vivo” (J Med Chem, 2004).

Tests used:
[1] = Concentration required for inhibition of lipid synthesis in primary cultures of rat hepatocytes; assay type: functional, cell-based; settings: Hepatocyte
How it was run: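 Primary hepatocytes from male Sprague-Dawley rats (Seglen isolation), plated at 1.5×10^5 cells/cm² on collagen in serum-containing DMEM, switched to serum-free medium after 4 h, grown overnight to monolayers. Cells incubated 4 h with 0.25 μCi [1-14C]acetate/well (1 Ci/mol final) plus 0, 1, 3, 10, 30, 100 or 300 μM compound. Lipids extracted into scintillant and counted; IC50 taken from lipid synthesis rates.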

[2] = test system: Rattus norvegicus; experiment: Percent decrease in nonesterified fatty acids in obese Zucker rats after 1 week of treatment at a dose of 100 mg/kg/day; assay type: functional; design: scale not given: the % may be the effect or the level left
How it was run: (§1)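 Female Zucker fatty rats [Crl:(Zuc)-faBR], 10–12 weeks, 400–500 g, acclimated 7 days on chow. Compound or vehicle (20% EtOH/80% PEG-200) given by daily oral gavage for 2 weeks, 0–100 mg/kg/day. After a 6 h fast, blood was taken before dosing, at 1 wk and at 2 wk. Serum lipids, NEFA and insulin (ELISA) were measured; glucose by glucometer. HDL/non-HDL-C came from Superose 6 gel-filtration profiles. Values are % change from pretreatment, mean ± SEM.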

[3] = test system: Rattus norvegicus; experiment: Amount of glucose in obese Zucker rats after 2 weeks of treatment at a dose of 100 mg/kg/day; assay type: functional
How it was run: (§2)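 Female Zucker fatty rats [Crl:(Zuc)-faBR], 10–12 weeks old (400–500 g), gavaged daily with vehicle (20% EtOH/80% PEG-200, 0.25% of body weight) or compound. After a 6-h fast, blood glucose was read by glucometer from tail-prick blood of unanesthetized rats before dosing and after 1 and 2 weeks. Values are mean ± SEM.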

[4] = test system: Rattus norvegicus; experiment: Amount of non-HDL-cholesterol in obese Zucker rats at pre-treatment at a dose of 0 mg/kg/day; assay type: functional
How it was run: (§3)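 Female obese Zucker fatty rats [Crl:(Zuc)-faBR], 10–12 weeks old (400–500 g), on chow. Compound in 20% EtOH/80% PEG-200 (v/v) given by daily oral gavage. After a 6-h fast, serum was taken before dosing and at 7 days (orbital plexus), and at 14 days (cardiac puncture). Lipoprotein cholesterol came from Superose 6HR gel-filtration profiles × serum total cholesterol. Mean ± SEM.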

[5] = test system: Rattus norvegicus; experiment: Amount of insulin in obese Zucker rats at pre-treatment at a dose of 0 mg/kg/day; assay type: functional
How it was run: (§4)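 Female obese Zucker rats [Crl:(Zuc)-faBR], 400–500 g, given daily oral gavage in 20% EtOH/80% PEG-200 for up to 14 days. After a 6-h fast, serum was collected pretreatment and at day 7 (orbital bleed) and day 14 (cardiac puncture) and stored at -80 °C. Insulin was measured by ELISA. Values are mean ± SEM.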

[6] = test system: Rattus norvegicus; experiment: Amount of triglycerides in obese Zucker rats at pre-treatment at a dose of 0 mg/kg/day; assay type: functional
How it was run: (§5)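 Female Zucker fatty rats [Crl:(Zuc)-faBR], 10–12 weeks old (400–500 g), dosed once daily by oral gavage in 20% EtOH/80% PEG-200 for up to 14 days. After a 6-h fast, serum was taken pre-dose, at day 7 (orbital venous plexus, O2/CO2 anaesthesia) and at day 14 (cardiac puncture), stored at −80 °C, and assayed on a Hitachi 912 automatic analyzer. Mean ± SEM.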

[7] = test system: Rattus norvegicus; experiment: Amount of triglycerides in obese Zucker rats after 1 week of treatment at a dose of 0 mg/kg/day; assay type: functional; how it was run: as §5
[8] = test system: Rattus norvegicus; experiment: Amount of triglycerides in obese Zucker rats after 1 week of treatment at a dose of 10 mg/kg/day; assay type: functional; how it was run: as §5
[9] = test system: Rattus norvegicus; experiment: Amount of triglycerides in obese Zucker rats after 2 weeks of treatment at a dose of 3 mg/kg/day; assay type: functional; how it was run: as §5
[10] = test system: Rattus norvegicus; experiment: Amount of triglycerides in obese Zucker rats after 2 weeks of treatment at a dose of 100 mg/kg/day; assay type: functional; how it was run: as §5
[11] = test system: Rattus norvegicus; experiment: Amount of HDL-cholesterol in obese Zucker rats after 1 week of treatment at a dose of 10 mg/kg/day; assay type: functional
How it was run: (§6)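 Female Zucker fatty rats [Crl:(Zuc)-faBR], 10–12 weeks old (400–500 g), dosed once daily by oral gavage in 20% EtOH/80% PEG-200 (dose volume 0.25% of body weight). Rats were fasted 6 h and bled before dosing and at day 7 (orbital plexus), and at day 14 (cardiac puncture). Serum cholesterol fractions came from Superose 6 gel-filtration lipoprotein profiles (% peak area × serum total cholesterol). Values are mean ± SEM.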

[12] = test system: Rattus norvegicus; experiment: Amount of HDL-cholesterol in obese Zucker rats after 2 weeks of treatment at a dose of 3 mg/kg/day; assay type: functional; how it was run: as §6
[13] = test system: Rattus norvegicus; experiment: Amount of HDL-cholesterol in obese Zucker rats after 2 weeks of treatment at a dose of 100 mg/kg/day; assay type: functional; how it was run: as §6
[14] = test system: Rattus norvegicus; experiment: Amount of non-HDL-cholesterol in obese Zucker rats after 2 weeks of treatment at a dose of 3 mg/kg/day; assay type: functional; how it was run: as §3
[15] = test system: Rattus norvegicus; experiment: Percentage change of triglycerides in obese female Zucker rats after 1 week of pre-treatment at a dose of 100 mg/kg/day; assay type: functional
How it was run: (§7)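 Female Zucker fatty rats [Crl:(Zuc)-faBR], 10–12 weeks old (400–500 g), acclimated 7 days and fed rodent chow. Dosed once daily by oral gavage in 20% EtOH/80% PEG-200 (v/v), at 0.25% of body weight, for 2 weeks. Blood taken after a 6-h fast: orbital plexus before dosing and at day 7, cardiac puncture at day 14. Serum lipoprotein cholesterol measured by Superose 6 gel filtration with on-line cholesterol detection. Values are % change from pretreatment, mean ± SEM.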

[16] = test system: Rattus norvegicus; experiment: Percent decrease in triglycerides in obese Zucker rats after 1 week of treatment at a dose of 10 mg/kg/day; assay type: functional; design: scale not given: the % may be the effect or the level left; how it was run: as §1
[17] = test system: Rattus norvegicus; experiment: Percent increase in HDL-cholesterol in obese Zucker rats after 1 week of treatment at a dose of 100 mg/kg/day; assay type: functional; how it was run: as §1
[18] = test system: Rattus norvegicus; experiment: Percent increase in non-HDL-cholesterol in obese Zucker rats after 1 week of treatment at a dose of 0 mg/kg/day; assay type: functional; how it was run: as §1
[19] = test system: Rattus norvegicus; experiment: Percentage change of non-HDL cholesterol levels in obese female Zucker rats after 2 weeks of pre-treatment at a dose of 100 mg/kg/day; assay type: functional; how it was run: as §7
[20] = test system: Rattus norvegicus; experiment: Amount of nonesterified fatty acids in obese Zucker rats after 1 week of treatment at a dose of 0 mg/kg/day; assay type: functional; how it was run: as §5
[21] = test system: Rattus norvegicus; experiment: Amount of nonesterified fatty acids in obese Zucker rats after 2 weeks of treatment at a dose of 3 mg/kg/day; assay type: functional; how it was run: as §5
[22] = test system: Rattus norvegicus; experiment: Amount of nonesterified fatty acids in obese Zucker rats after 2 weeks of treatment at a dose of 10 mg/kg/day; assay type: functional; how it was run: as §5
[23] = test system: Rattus norvegicus; experiment: Amount of glucose in obese Zucker rats after 1 week of treatment at a dose of 0 mg/kg/day; assay type: functional; how it was run: as §2
[24] = test system: Rattus norvegicus; experiment: Amount of insulin in obese Zucker rats after 1 week of treatment at a dose of 0 mg/kg/day; assay type: functional; how it was run: as §4
[25] = test system: Rattus norvegicus; experiment: Amount of triglycerides in obese Zucker rats at pre-treatment at a dose of 30 mg/kg/day; assay type: functional; how it was run: as §5
[26] = test system: Rattus norvegicus; experiment: Amount of insulin in obese Zucker rats after 1 week of treatment at a dose of 10 mg/kg/day; assay type: functional; how it was run: as §4
[27] = test system: Rattus norvegicus; experiment: Amount of insulin in obese Zucker rats after 1 week of treatment at a dose of 100 mg/kg/day; assay type: functional; how it was run: as §4
[28] = test system: Rattus norvegicus; experiment: Amount of insulin in obese Zucker rats after 2 weeks of treatment at a dose of 3 mg/kg/day; assay type: functional; how it was run: as §4

| Compound | IC50 [1] | Activity [2] | Activity [3] | Activity [4] | Activity [5] | Activity [6] | Activity [7] | Activity [8] | Activity [9] | Activity [10] | Activity [11] | Activity [12] | Activity [13] | Change [15] | Activity [17] | Change [19] | Activity [20] | Activity [21] | Activity [22] | Activity [23] | other results |
| --- | --- | --- | --- | --- | --- | --- | --- | --- | --- | --- | --- | --- | --- | --- | --- | --- | --- | --- | --- | --- | --- |
| CC(C)(CO)CCCCC(=O)CCCCC(C)(C)CO | 4000 nM | -30% | 118 mg/dL | 25 mg/dL | 9.1 ng/mL | 933 mg/dL | 1114 mg/dL | 602 mg/dL | 781 mg/dL | 702 mg/dL | 52 mg/dL | 39 mg/dL | 79 mg/dL | -54% | 73% | -10% | 1.3 mg/dL | 1.6 mg/dL | 1 mg/dL | 118 mg/dL | Activity [14]: 22 mg/dL; Activity [16]: -23%; Activity [18]: 44%; Activity [24]: 8.7 ng/mL; Activity [25]: 998 mg/dL; Activity [26]: 7.5 ng/mL; Activity [27]: 10.9 ng/mL; Activity [28]: 7.8 ng/mL |
| CC(C)(CCCCC(=O)CCCCC(C)(C)C(=O)O)C(=O)O | 3000 nM | -33% | 122 mg/dL | 40 mg/dL | 9.8 ng/mL | 130 mg/dL | 1333 mg/dL | 692 mg/dL | 857 mg/dL | 440 mg/dL | 47 mg/dL | 33 mg/dL | 68 mg/dL | -75% | 74% | -41% | 1.5 mg/dL | 1.5 mg/dL | 1.5 mg/dL | 124 mg/dL | Activity [14]: 24 mg/dL; Activity [24]: 8.4 ng/mL; Activity [25]: 1242 mg/dL; Activity [26]: 7.7 ng/mL; Activity [27]: 9 ng/mL; Activity [28]: 8.6 ng/mL |
| CC(C)(CCCCCC(=O)CCCCCC(C)(C)C(=O)O)C(=O)O | 3000 nM | -30% | 105 mg/dL | 20 mg/dL | 9.1 ng/mL | 950 mg/dL | 1119 mg/dL | 553 mg/dL | 833 mg/dL | 78 mg/dL | 136 mg/dL | 77 mg/dL | 141 mg/dL | -93% | 51% | -99% | 1.3 mg/dL | 1 mg/dL | 0.95 mg/dL | 123 mg/dL | Activity [16]: -36%; Activity [18]: 45%; Activity [24]: 10.1 ng/mL; Activity [25]: 982 mg/dL; Activity [26]: 10.5 ng/mL; Activity [27]: 6.4 ng/mL; Activity [28]: 7.3 ng/mL |
